# Calls of active or inactive are those of the source. The rule behind the calls is not given here.
# Columns and labels:
# [1] = test system: dsDNA; assay: Binding affinity to 5'-ACTTATTCCATATAGA-3'/3'-TGAATAAGGTATATCT-5' dsDNA (unknown origin) assessed as change in melting temperature at 2.5 uM by spectrophotometric method; format: nucleic-acid assay
# [2] = test system: dsDNA; assay: Binding affinity to 5'-ACTTATCCACTATAGA-3'/3'-TGAATAGGTGATATCT-5' dsDNA (unknown origin) assessed as change in melting temperature at 2.5 uM by spectrophotometric method; format: nucleic-acid assay
# [3] = target: T1, Histone acetyltransferase p300 (Homo sapiens, UniProt Q09472); assay: Inhibition of p300 (unknown origin) using H3 peptide and acetyl-coA as substrate by fluorometric assay
# Summary of the method: (§1)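 Fluorometric HAT kit assay with recombinant p300 core domain as enzyme and acetyl-CoA plus H3 histone peptide as substrates. Effectors were tested at 1 and 5 μM. HeLa nuclear extract served as positive control, and 0.5% DMSO was set as 100% activity.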
# [4] = test system: A549; assay: Antiproliferative activity against human A549 cells at 0.1 to 10 uM after 96 hrs by WST8 assay; format: functional, cell-based
# Summary of the method: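 Cells seeded at 5×10^3 per well and grown 24 h at 37°C, 5% CO2. A549 medium was DMEM with 10% FBS and 2 mM L-glutamine. SW620 medium had 10% FBS and 1% penicillin/streptomycin. Medium was then replaced with conjugate at 0.1, 1, 5 or 10 μM for 96 h. WST-8 reagent was added and absorbance read at 450 nm. Results are mean ± SD.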
# [5] = test system: A549; assay: Anticlonogenic activity against human A549 cells after 10 days; format: functional, cell-based; settings: A549, 240 h
# [6] = test system: NCI-H157; assay: Anticlonogenic activity against human NCI-H157 cells after 10 days; format: functional, cell-based; settings: NCI-H157, 240 h
# [7] = test system: NCI-H460; assay: Anticlonogenic activity against human NCI-H460 cells after 10 days; format: functional, cell-based; settings: NCI-H460, 240 h
# [8] = target: T1, Histone acetyltransferase p300; assay: Inhibition of p300 (unknown origin) at 1 to 5 uM sing H3 peptide and acetyl-coA as substrate by fluorometric assay
# Summary of the method: as §1, with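 “substrates. Released CoA-SH reacts with a developer, read at Ex/Em 535/587 nm.” for “substrates.”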
# T1 sequence (Q09472 whole entry, the tested form may be a part): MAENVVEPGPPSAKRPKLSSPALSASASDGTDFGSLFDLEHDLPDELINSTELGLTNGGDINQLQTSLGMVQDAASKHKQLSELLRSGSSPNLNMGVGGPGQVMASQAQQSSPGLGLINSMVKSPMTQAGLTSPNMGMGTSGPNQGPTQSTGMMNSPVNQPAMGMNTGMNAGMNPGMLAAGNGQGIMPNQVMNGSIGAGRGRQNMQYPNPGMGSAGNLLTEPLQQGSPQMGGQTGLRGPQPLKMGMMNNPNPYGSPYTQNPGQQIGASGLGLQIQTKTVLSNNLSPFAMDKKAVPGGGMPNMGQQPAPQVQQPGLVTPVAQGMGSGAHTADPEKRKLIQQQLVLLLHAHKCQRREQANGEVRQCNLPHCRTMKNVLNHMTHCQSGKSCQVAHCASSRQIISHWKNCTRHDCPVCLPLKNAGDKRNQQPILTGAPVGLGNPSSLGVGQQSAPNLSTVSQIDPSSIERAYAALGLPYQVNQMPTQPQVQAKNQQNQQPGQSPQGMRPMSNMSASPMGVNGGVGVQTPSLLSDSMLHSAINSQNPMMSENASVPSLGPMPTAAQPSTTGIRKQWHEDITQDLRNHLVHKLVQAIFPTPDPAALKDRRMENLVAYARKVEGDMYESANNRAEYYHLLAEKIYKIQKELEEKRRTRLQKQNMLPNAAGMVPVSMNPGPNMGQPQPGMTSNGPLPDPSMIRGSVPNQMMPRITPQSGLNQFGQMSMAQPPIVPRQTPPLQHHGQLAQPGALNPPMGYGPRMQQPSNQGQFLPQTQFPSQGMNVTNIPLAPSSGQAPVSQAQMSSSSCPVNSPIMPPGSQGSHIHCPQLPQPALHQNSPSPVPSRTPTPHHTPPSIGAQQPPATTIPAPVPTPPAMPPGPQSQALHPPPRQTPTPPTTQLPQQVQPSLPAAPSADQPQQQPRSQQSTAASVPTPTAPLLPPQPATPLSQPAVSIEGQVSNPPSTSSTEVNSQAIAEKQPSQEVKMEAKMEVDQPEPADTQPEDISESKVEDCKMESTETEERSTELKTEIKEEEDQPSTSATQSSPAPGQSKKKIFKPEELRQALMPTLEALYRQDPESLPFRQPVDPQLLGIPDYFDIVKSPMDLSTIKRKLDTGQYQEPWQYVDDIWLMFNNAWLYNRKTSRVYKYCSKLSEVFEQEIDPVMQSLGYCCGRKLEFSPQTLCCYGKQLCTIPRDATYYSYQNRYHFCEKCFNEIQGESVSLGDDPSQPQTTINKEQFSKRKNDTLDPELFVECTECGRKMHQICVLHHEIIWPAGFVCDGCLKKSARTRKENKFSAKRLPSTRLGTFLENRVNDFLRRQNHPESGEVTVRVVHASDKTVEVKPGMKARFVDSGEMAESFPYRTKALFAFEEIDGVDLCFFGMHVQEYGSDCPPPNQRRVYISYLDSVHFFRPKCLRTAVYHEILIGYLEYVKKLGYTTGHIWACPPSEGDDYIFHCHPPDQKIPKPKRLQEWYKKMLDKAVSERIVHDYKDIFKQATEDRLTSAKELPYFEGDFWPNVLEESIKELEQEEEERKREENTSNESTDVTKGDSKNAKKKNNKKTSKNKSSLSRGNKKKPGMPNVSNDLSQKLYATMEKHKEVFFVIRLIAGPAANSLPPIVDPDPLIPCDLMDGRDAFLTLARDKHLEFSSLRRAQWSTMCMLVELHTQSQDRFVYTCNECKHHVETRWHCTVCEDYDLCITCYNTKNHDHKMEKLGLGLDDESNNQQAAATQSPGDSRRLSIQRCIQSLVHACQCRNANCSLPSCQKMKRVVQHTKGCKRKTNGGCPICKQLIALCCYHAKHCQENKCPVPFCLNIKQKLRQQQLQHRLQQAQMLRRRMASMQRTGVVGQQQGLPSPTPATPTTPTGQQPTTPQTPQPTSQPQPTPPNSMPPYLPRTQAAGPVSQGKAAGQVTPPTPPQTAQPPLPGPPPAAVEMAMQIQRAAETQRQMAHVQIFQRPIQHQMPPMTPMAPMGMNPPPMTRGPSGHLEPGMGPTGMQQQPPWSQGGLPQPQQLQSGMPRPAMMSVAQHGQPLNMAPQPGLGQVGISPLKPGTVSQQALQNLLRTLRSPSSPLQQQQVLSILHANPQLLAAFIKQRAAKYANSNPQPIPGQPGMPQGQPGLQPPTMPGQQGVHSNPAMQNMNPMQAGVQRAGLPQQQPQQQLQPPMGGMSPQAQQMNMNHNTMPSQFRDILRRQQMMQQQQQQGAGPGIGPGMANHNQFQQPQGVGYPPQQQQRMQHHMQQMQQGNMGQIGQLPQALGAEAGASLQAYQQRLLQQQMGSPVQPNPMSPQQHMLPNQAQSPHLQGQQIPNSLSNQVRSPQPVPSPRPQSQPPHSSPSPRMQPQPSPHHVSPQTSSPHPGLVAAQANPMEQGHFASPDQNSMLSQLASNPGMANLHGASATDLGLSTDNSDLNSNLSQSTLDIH
structure (smiles),measurement,setting,value
CC1=NN(c2ccc(C(=O)NCCC(=O)NCCC(=O)Nc3cc(C(=O)Nc4cn(C)c(C(=O)Nc5cn(C)c(C(=O)Nc6cc(C(=O)NCCCC(=O)Nc7cc(C(=O)Nc8cc(C(=O)Nc9cc(C(=O)Nc%10cc(C(=O)NCCCN(C)C)n(C)c%10)n(C)c9)n(C)c8)n(C)c7)n(C)c6)n5)n4)n(C)c3)cc2)C(=O)/C1=C/c1ccc(-c2cc(C)c(C)cc2[N+](=O)[O-])o1,ΔTm,[1],16.9 °C
same,ΔTm,[2],11 °C
same,IC50,[3],3.9 to 4.2 µM
same,Activity,[4],Active
CCCCCCCCCCCCCCOc1cc(OCCCCCC(=O)NCCC(=O)Nc2cc(C(=O)Nc3cn(C)c(C(=O)Nc4cn(C)c(C(=O)Nc5cc(C(=O)NCCCC(=O)Nc6cc(C(=O)Nc7cc(C(=O)Nc8cc(C(=O)Nc9cc(C(=O)O)n(C)c9)n(C)c8)n(C)c7)n(C)c6)n(C)c5)n4)n3)n(C)c2)cc(O)c1C(=O)O,inhibition,[3],Dose-dependent effect
CC1=NN(c2ccc(C(=O)O)cc2)C(=O)/C1=C/c1ccc(-c2cc(C)c(C)cc2[N+](=O)[O-])o1,IC50,[5],10 µM
same,IC50,[6],6 µM
same,IC50,[7],6.3 µM
same,Activity,[4],inactive
CC(=O)Nc1cc(C(=O)Nc2cn(C)c(C(=O)Nc3cn(C)c(C(=O)Nc4cc(C(=O)NCCCC(=O)Nc5cc(C(=O)Nc6cc(C(=O)Nc7cc(C(=O)Nc8cc(C(=O)NCCCN(C)C)n(C)c8)n(C)c7)n(C)c6)n(C)c5)n(C)c4)n3)n2)n(C)c1,inhibition,[8],inactive
same,Activity,[4],inactive
